Assay results taken from ChEMBL document CHEMBL4265954, “Discovery of potent liver-selective stearoyl-CoA desaturase-1 (SCD1) inhibitors, thiazole-4-acetic acid derivatives, for the treatment of diabetes, hepatic steatosis, and obesity” (Eur J Med Chem, 2018).
pIC50: −log10 of the molar value. In brackets after ≈: the same amount, converted by molar mass. Activity calls are given as the source filed them. The rule behind the calls is not given here.

Key:
[1] = Apparent permeability of the compound in human Caco2 cells; format: ADME, cell-based; details: Caco-2
Mus musculus [2] = assay: Ex vivo inhibition of SCD1 in C57BL/6J mouse eyelid assessed as residual activity at 1 mg/kg, po treated for 6 hrs followed by incubation with [14C]stearoyl-CoA substrate for 30 mins by TLC assay relative to control; format: organism-based
How it was run: (§1)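 Male 6-week-old C57BL/6J mice dosed orally as a suspension in 0.5% methylcellulose. Liver or eyelid was taken 6 or 24 h later and homogenized in 100 mM Tris-HCl pH 7.4 with 0.25 M sucrose. S9 was obtained at 10,000 × g, 4 °C. S9 was incubated with [14C]stearoyl-CoA, NADH, MgCl2 and cytochrome b5 at room temperature, 10 min for liver and 30 min for eyelid. Lipids were saponified and run on AgNO3 TLC to quantify stearate and oleate. Result is % of vehicle control.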

[3] = Oral bioavailability in C57BL/6J mouse at 10 mg/kg; format: ADME, organism-based; details: in vivo
How it was run: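 Two male C57BL/6J mice per route, 10 mg/kg po and 1 mg/kg iv. Plasma concentration–time profiles gave Cmax, tmax, terminal half-life and AUC0-inf. Bioavailability was derived from the po and iv data.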

Mus musculus [4] = assay: Ex vivo inhibition of SCD1 in C57BL/6J mouse liver assessed as residual activity at 10 mg/kg, po treated for 24 hrs followed by incubation with [14C]stearoyl-CoA substrate for 10 mins by TLC assay relative to control; format: functional; how it was run: as §1
Mus musculus [5] = assay: Ex vivo inhibition of SCD1 in C57BL/6J mouse liver assessed as residual activity at 1 mg/kg, po treated for 6 hrs followed by incubation with [14C]stearoyl-CoA substrate for 10 mins by TLC assay relative to control; format: functional; how it was run: as §1
Mus musculus [6] = assay: Ex vivo inhibition of SCD1 in C57BL/6J mouse eyelid assessed as residual activity at 0.1 mg/kg, po treated for 24 hrs followed by incubation with [14C]stearoyl-CoA substrate for 30 mins by TLC assay relative to control; format: organism-based; how it was run: as §1
[7] = AUC (0 to infinity) in C57BL/6J mouse at 10 mg/kg, po; format: ADME, organism-based; set-up: dose 10 mg/kg, time infinity, route oral; details: in vivo
Acyl-CoA desaturase 1 = molecular target: T1, Acyl-CoA desaturase 1 (Mus musculus, UniProt P13516); assay: Inhibition of mouse liver microsome SCD assessed as reduction in [3H]H2O production using stearoyl [9,10-3H]CoA as substrate in presence of NADH incubated for 30 mins by scintillation counting method; format: microsomes
T1 sequence (P13516 whole entry): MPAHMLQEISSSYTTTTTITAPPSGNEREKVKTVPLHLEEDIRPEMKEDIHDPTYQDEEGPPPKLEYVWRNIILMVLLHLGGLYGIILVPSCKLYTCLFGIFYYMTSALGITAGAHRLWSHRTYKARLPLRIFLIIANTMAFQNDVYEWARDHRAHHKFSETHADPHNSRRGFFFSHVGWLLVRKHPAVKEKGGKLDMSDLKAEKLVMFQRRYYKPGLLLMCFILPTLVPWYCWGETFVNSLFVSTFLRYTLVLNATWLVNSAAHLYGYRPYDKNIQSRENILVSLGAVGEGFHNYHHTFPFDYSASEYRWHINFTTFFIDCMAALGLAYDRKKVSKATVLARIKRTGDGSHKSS
How it was run: (§2)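 Desaturation of [9,10-3H]stearoyl-CoA measured as released [3H]H2O. Water was separated from charcoal-adsorbed substrate by filtration and counted by scintillation. Remaining activity = (compound − background)/(control − background). DMSO wells served as control and pre-stopped wells as background. IC50 was interpolated from the two points bracketing 50%.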

Mus musculus [8] = assay: Ex vivo inhibition of SCD1 in C57BL/6J mouse liver assessed as residual activity at 10 mg/kg, po treated for 6 hrs followed by incubation with [14C]stearoyl-CoA substrate for 10 mins by TLC assay relative to control; format: functional; how it was run: as §1
[9] = Solubility of the compound in PBS at pH 7.2; format: physicochemical
Mus musculus [10] = assay: Ex vivo inhibition of SCD1 in C57BL/6J mouse liver treated orally for 6 hrs followed by incubation with [14C]stearoyl-CoA substrate for 10 mins by TLC assay; format: functional, organism-based; how it was run: as §1
Mus musculus [11] = assay: Ex vivo inhibition of SCD1 in C57BL/6J mouse eyelid assessed as residual activity at 10 mg/kg, po treated for 24 hrs followed by incubation with [14C]stearoyl-CoA substrate for 30 mins by TLC assay relative to control; format: organism-based; how it was run: as §1
[12] = molecular target: Acyl-CoA (8-3)-desaturase (Homo sapiens, UniProt O60427); assay: Inhibition of delta-5 fatty acid desaturase (unknown origin)
Acyl-CoA (8-3)-desaturase, sequence (O60427 whole entry): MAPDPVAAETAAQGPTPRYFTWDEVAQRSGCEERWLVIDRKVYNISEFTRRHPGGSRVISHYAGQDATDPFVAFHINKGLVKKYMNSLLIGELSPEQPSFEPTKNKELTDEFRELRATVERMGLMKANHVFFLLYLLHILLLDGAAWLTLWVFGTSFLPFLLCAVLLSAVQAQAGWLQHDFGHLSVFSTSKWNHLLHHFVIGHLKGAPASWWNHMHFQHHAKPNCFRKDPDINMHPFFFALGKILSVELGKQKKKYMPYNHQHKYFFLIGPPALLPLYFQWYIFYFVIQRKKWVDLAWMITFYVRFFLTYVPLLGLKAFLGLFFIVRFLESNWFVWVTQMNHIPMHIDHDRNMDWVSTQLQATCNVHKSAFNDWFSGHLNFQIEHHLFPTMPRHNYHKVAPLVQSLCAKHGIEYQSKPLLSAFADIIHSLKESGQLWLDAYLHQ

Mus musculus [13] = assay: Ex vivo inhibition of SCD1 in C57BL/6J mouse eyelid assessed as residual activity at 1 mg/kg, po treated for 24 hrs followed by incubation with [14C]stearoyl-CoA substrate for 30 mins by TLC assay relative to control; format: organism-based; how it was run: as §1
Stearoyl-CoA desaturase = molecular target: T2, Stearoyl-CoA desaturase (Homo sapiens, UniProt O00767); assay: Inhibition of recombinant human SCD1 expressed in baculovirus expression system assessed as reduction in [3H]H2O production using stearoyl [9,10-3H]CoA as substrate in presence of NADH incubated for 30 mins by scintillation counting method; how it was run: as §2
T2 sequence (O00767 whole entry): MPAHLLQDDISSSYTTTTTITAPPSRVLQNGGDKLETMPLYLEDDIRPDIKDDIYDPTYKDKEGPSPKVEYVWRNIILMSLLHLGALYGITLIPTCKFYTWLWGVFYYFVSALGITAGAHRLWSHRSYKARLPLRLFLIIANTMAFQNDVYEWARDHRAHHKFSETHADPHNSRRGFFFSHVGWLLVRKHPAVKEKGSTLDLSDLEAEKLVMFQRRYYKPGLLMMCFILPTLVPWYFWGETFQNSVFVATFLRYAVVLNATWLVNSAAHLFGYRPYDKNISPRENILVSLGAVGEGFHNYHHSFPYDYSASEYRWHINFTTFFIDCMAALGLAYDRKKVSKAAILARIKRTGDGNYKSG

Mus musculus [14] = assay: Ex vivo inhibition of SCD1 in C57BL/6J mouse eyelid assessed as residual activity at 0.1 mg/kg, po treated for 6 hrs followed by incubation with [14C]stearoyl-CoA substrate for 30 mins by TLC assay relative to control; format: organism-based; how it was run: as §1
Mus musculus [15] = assay: Antiobesity activity in high fat diet fed C57BL/6J mouse assessed as reduction in diet-induced body weight gain at 10 mg/kg, po administered as diet mixture for 43 days relative to control; format: functional
How it was run: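 C57BL/6J mice, individually housed, fed HFD for one month, then given HFD admixed with drug (0.0040% for 3 mg/kg/day, 0.0133% for 10 mg/kg/day) for 43 days, from 10 to 16 weeks of age. Chow-fed normal group as control. Body weight measured every 3–4 days. Mean ± SD, n=5–8. Dunnett's test versus HFD control.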

Mus musculus [16] = assay: Ex vivo inhibition of SCD1 in C57BL/6J mouse liver assessed as residual activity at 0.1 mg/kg, po treated for 24 hrs followed by incubation with [14C]stearoyl-CoA substrate for 10 mins by TLC assay relative to control; format: functional; how it was run: as §1
Mus musculus [17] = assay: Ex vivo inhibition of SCD1 in C57BL/6J mouse eyelid assessed as residual activity at 10 mg/kg, po treated for 6 hrs followed by incubation with [14C]stearoyl-CoA substrate for 30 mins by TLC assay relative to control; format: organism-based; how it was run: as §1
Mus musculus [18] = assay: Ex vivo inhibition of SCD1 in C57BL/6J mouse eyelid assessed as residual activity at 100 mg/kg, po treated for 24 hrs followed by incubation with [14C]stearoyl-CoA substrate for 30 mins by TLC assay relative to control; format: organism-based; how it was run: as §1
Mus musculus [19] = assay: Ex vivo inhibition of SCD1 in C57BL/6J mouse liver assessed as residual activity at 1 mg/kg, po treated for 24 hrs followed by incubation with [14C]stearoyl-CoA substrate for 10 mins by TLC assay relative to control; format: functional; how it was run: as §1
Mus musculus [20] = assay: Ex vivo inhibition of SCD1 in C57BL/6J mouse liver assessed as residual activity at 0.1 mg/kg, po treated for 6 hrs followed by incubation with [14C]stearoyl-CoA substrate for 10 mins by TLC assay relative to control; format: functional; how it was run: as §1
Mus musculus [21] = assay: Ex vivo inhibition of SCD1 in C57BL/6J mouse eyelid treated orally for 6 hrs followed by incubation with [14C]stearoyl-CoA substrate for 30 mins by TLC assay; format: organism-based; details: po; how it was run: as §1

Papp [1]: 127 nm/s
Activity (Mus musculus [2]): 41%
bioavailability [3]: 15%
Activity (Mus musculus [6]): 100%
AUC(0-inf) [7]: 2400 nM·h
pIC50 (Acyl-CoA desaturase 1): 8.42
solubility [9]: 2.4 µM (≈ 0.81 µg/mL)
Activity (Mus musculus [11]): 4%
pIC50 [12]: < 4.52
Activity (Mus musculus [13]): 82%
pIC50 (Stearoyl-CoA desaturase): 8.19
Activity (Mus musculus [14]): 144%
Activity (Mus musculus [17]): -2%
Activity (Mus musculus [18]): 4%
inhibition (INH) (Mus musculus [21]): Dose-dependent effect
SMILES: Cc1csc(NC(=O)c2ccc(CNc3ccccc3C)cc2)n1
Activity (Mus musculus [4]): 109%
Activity (Mus musculus [5]): 24%
Activity (Mus musculus [8]): 22%
inhibition (Mus musculus [10]): Dose-dependent effect
Activity (Mus musculus [15]): Active
Activity (Mus musculus [16]): 105%
Activity (Mus musculus [19]): 120%
Activity (Mus musculus [20]): 58%
